Data on 6 molecules can be found in ChEMBL document CHEMBL1122000 (J Med Chem, 1982).

The species entered for data set [1] is Mus musculus. Description: Concentration required for antagonistic activity of Met-enkephalin in the mouse vas deferens at the dose ratio of 2. Type of data set: functional.
For data set [2], the species on record is Mus musculus. Briefly: Concentration required for antagonistic activity of normorphine in the mouse vas deferens at the dose ratio of 2. It is filed as functional.
Data set [3] deals with Rattus norvegicus. Briefly: Antagonistic potency of compound after oral administration in rats. It is filed as functional. The essentials:
(§1)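 Rats, 10 animals per dose level. Drugs were given as bases in saline vehicle, sc or orally. Antagonist activity was read in the hot-water tail-flick test. AD50 values were reported with limits.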

The nature of data set [4]: Partition coefficient (logP). Type of data set: physicochemical. The following applies: octanol/water.
Data set [5] is filed under the species Rattus norvegicus. Briefly: Duration of action of compound was determined at the AD99 dose level in rats. Type of data set: functional. The essentials:
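Rats, 10 per dose level; bases in saline vehicle given sc. Antagonism was followed in the hot-water tail-flick test at the AD99 dose, which was extrapolated from AD50 values. Duration of action is given in hours.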

Data set [6] relates to Rattus norvegicus. Description: (§2) Antagonistic potency of compound after subcutaneous administration in rats. Type of data set: functional. The essentials: as §1
The subject of data set [7] is Rattus norvegicus. The data set is described as §2. Type of data set: functional. The source holds these as a separate data set.
The target in data set [8] is T1, Opioid receptor (Rattus norvegicus, UniProt P33533+P34975+P33535). Briefly: Inhibition of stereospecific [3H]diprenorphine binding to opioid receptors of rat brain homogenates by 50% in the presence of Na.
Data set [9] addresses T1, Opioid receptor. Description: Inhibition of stereospecific [3H]diprenorphine binding to opioid receptors of rat brain homogenates by 50% in the absence of Na.
The nature of data set [10]: In vitro narcotic agonist potency of compound as ratio to normorphine (=1) was assessed in mouse vas deferens. Type of data set: functional.
For data set [11], the species on record is Mus musculus. Description: Concentration required for antagonistic activity of Met-enkephalin in the mouse vas deferens at the dose ratio of 2. It is filed as functional.

Structures are written as SMILES.

As a reminder, the logP is a log measure of how a compound divides between an organic and an aqueous phase. Usually IC50 stands for the concentration that inhibits the measured activity by half.

Consider `C=CCN1CC[C@]23c4c5ccc(O)c4O[C@H]2C(=O)CC[C@@]3(O)[C@H]1C5` [NALOXONE], for which the Concentration in the data set filed under Mus musculus [1] amounted to 10.1 ng/mL; in the data set filed under Mus musculus [2] it was 0.51 ng/mL. The AD50 in the data set with Rattus norvegicus [3] worked out at 13 mg/kg; in the data set on Rattus norvegicus [6], 0.023 mg/kg. Further, the logP in data set [4] (read-out: logP) turned out to be 1.91. This molecule registered a Duration in the data set listed under Rattus norvegicus [5] of 3 h. Moreover, in the data set with Rattus norvegicus [7], the AD99 is 0.1 mg/kg.
As to `O=C1CC[C@@]2(O)[C@H]3Cc4ccc(O)c5c4[C@@]2(CCN3CC2CC2)[C@H]1O5` [NALTREXONE], the Concentration in the data set listed under Mus musculus [1] was determined as 9 ng/mL; in the data set listed under Mus musculus [2], 0.165 ng/mL. Also, the AD50 was determined as 1.35 mg/kg in the data set with Rattus norvegicus [3] and 0.009 mg/kg in the data set on Rattus norvegicus [6]. In [4], this molecule yielded a logP of 3.047. The Duration in the data set listed under Rattus norvegicus [5] amounted to 5 h. The AD99 in the data set with Rattus norvegicus [7] was 0.05 mg/kg.
As to `C=CCN1CC[C@]23c4c5ccc(O)c4O[C@H]2C(=O)CC[C@@]3(OCC)C1C5`, the Concentration in the data set listed under Mus musculus [1] is 7.9 ng/mL; in the data set filed under Mus musculus [2], 0.33 ng/mL. Besides, the AD50 is 3.8 mg/kg with Rattus norvegicus [3] and 0.034 mg/kg in the data set with Rattus norvegicus [6]. Besides, in [4] (read-out: logP), the lipophilicity (logP) came to 3.05. The same molecule registered a Duration in the data set listed under Rattus norvegicus [5] of 6 h. In the data set on Rattus norvegicus [7], this molecule showed an AD99 of 0.14 mg/kg.
Consider `CCO[C@@]12CCC(=O)[C@@H]3Oc4c(O)ccc5c4[C@@]31CCN(CC1CC1)C2C5`, for which the IC50 turned out to be 3.8 nM at Opioid receptor [8] and 8 nM on Opioid receptor [9]. Also, the values for the Concentration in the data set listed under Mus musculus [1] and in the data set listed under Mus musculus [2] were 4.1 ng/mL and 0.07 ng/mL, respectively. For the same molecule, the AD50 in the data set with Rattus norvegicus [3] is 1.5 mg/kg; in the data set with Rattus norvegicus [6], 0.005 mg/kg. For the same molecule, the logP in data set [4] (read-out: logP) stood at 3.58. In the data set filed under Rattus norvegicus [5], this molecule returned a Duration of 4 h. The Potency ratio in data set [10] is on record as less than 0.12. In the data set with Rattus norvegicus [7], this molecule yielded an AD99 of 0.14 mg/kg.
In the case of `C=CCN1CC[C@]23c4c5ccc(O)c4O[C@H]2C(=O)CC[C@@]3(OC)C1C5`, the Concentration is 0.46 ng/mL in the data set filed under Mus musculus [2] and 7.3 ng/mL in the data set listed under Mus musculus [11]. The AD50 in the data set on Rattus norvegicus [3] was greater than 30 mg/kg; in the data set on Rattus norvegicus [6], 0.041 mg/kg. The logP in [4] (read-out: logP) came out at 2.52. Besides, the Duration in the data set listed under Rattus norvegicus [5] was 4 h. In the data set with Rattus norvegicus [7], this molecule gave an AD99 of 0.15 mg/kg.
Regarding `CO[C@@]12CCC(=O)[C@@H]3Oc4c(O)ccc5c4[C@@]31CCN(CC1CC1)[C@@H]2C5`, the results for the IC50 at Opioid receptor [8] and on Opioid receptor [9] were 16 nM and 18 nM, respectively. Also, the values for the Concentration in the data set listed under Mus musculus [1] and in the data set filed under Mus musculus [2] were 11.5 ng/mL and 0.26 ng/mL, respectively. Moreover, the AD50 stood at 4.4 mg/kg with Rattus norvegicus [3] and 0.019 mg/kg in the data set with Rattus norvegicus [6]. Besides, the logP in data set [4] (read-out: logP) is 3.05. The Duration in the data set filed under Rattus norvegicus [5] came to 8 h. Moreover, in [10], the Potency ratio is less than 0.063. In the data set on Rattus norvegicus [7], this molecule displayed an AD99 of 0.25 mg/kg.
